# Compound activity as filed in PubChem.
# MEKK2wt PB1 HTS: raises or lowers MEK5 binding to wildtype human MEKK2 PB1 domain; Q9Y2U5; bead flow cytometry, Alexa488-MEK5 binding to MEKK2 WT; actives lie on both sides; binding response (% of control), % at 10 µM; 290,000 compounds, 1.1% hits; AID 1531; in the data active = binding response below about 67% or above about 130%; inconclusive = no clear call, values can overlap the other calls; inactive = in between
# T cruzi inh: T. cruzi replication inhibition; T. cruzi beta-gal in NIH3T3, luminescence, 90 h; inhibition, % (test concentration not listed); 300,000 compounds, 1.4% hits; AID 1885;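 active = mean inhibition across valid replicates above about 55%, limit read from the data; inconclusive = mean below that limit but half or more replicates reach it; inactive = mean below it, under half of replicates reach it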;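 also: signal also drops with host cell toxicity which is not excluded here; higher percent means less beta-gal luminescence so fewer parasites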
#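 Read-out: Parasite load inhibition, % | Test system: Mouse NIH/3T3 fibroblasts infected with β-gal-expressing T. cruzi Tulahuen C4 | Amount: 5,000 cells/well | Medium: DMEM, 2% fetal bovine serum | Signal: GalScreen β-gal luminescence, detergent lysis, 60 min | Timing: 3 h attach, ≥90 h co-culture | Also added: Tulahuen C4 trypomastigotes, 5000/well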
# DNA FID counter-1: counter-screen for HCV NS3 helicase inhibitors: DNA intercalator displacement | 290,000 compounds, 0.17% hits | DNA fluorescent intercalator displacement, fluorescence | AID 1845 | inhibition, % at 7.9 µM;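 also: higher means more ethidium bromide displaced from hairpin DNA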
# MEKK3 PB1 HTS: modulators (inhibitors or enhancers) of MEK5 binding to human MEKK3 PB1 domain | binding response (% of control), % at 10 µM | 290,000 compounds, 1.4% hits | Q99759 | bead-based flow cytometry, Alexa488-MEK5 binding to MEKK3; actives lie on both sides; 0 = blocked by unlabeled MEK5, 100 = vehicle;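 active = binding response more than 3 SD above or below the average of its plate-row segment, actives on both sides; inconclusive = wells at one plate position flagged as instrument error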;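 also: Alexa488 bead fluorescence after subtracting the streptavidin-only scavenger bead signal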
# Target sequence (Q99759 whole entry, looked up, the tested form may be a part): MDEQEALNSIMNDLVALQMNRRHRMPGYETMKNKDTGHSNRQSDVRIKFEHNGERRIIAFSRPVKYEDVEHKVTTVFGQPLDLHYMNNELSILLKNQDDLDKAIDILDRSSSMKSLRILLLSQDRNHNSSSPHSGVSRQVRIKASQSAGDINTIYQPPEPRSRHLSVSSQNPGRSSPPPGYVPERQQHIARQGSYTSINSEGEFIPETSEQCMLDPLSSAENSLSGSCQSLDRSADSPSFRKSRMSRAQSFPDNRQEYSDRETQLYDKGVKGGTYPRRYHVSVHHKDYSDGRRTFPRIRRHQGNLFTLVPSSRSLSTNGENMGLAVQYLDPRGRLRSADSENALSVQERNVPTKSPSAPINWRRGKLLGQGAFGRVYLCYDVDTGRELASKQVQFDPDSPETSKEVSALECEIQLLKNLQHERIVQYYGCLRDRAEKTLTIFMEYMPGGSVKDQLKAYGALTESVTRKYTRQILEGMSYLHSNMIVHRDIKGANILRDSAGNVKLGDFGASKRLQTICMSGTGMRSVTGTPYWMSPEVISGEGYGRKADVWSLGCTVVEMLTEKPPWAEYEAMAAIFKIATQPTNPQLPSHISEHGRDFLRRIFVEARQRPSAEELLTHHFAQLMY
# MEKK2 mut-MEK5: signal of MEK5 binding to mutant human MEKK2 PB1 domain | percent response, % at 10 µM | bead flow cytometry, Alexa488-MEK5 binding to MEKK2 mutant | AID 1530 | 290,000 compounds, 0.35% hits; in the data active = percent response above about 24%, passing the limit was not always enough
# HCV NS3 hel inh: blocks Hepatitis C virus NS3 helicase unwinding; 290,000 compounds, 0.56% hits; NS3 helicase DNA unwinding, Cy5 molecular beacon fluorescence; inhibition, % at 10.9 µM;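 active = inhibition above the mean of all tested compounds plus 3 SD, set per campaign, cut at about 35% in these data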
#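 test system = hepatitis C virus NS3 helicase domain fragment enzyme | reagent = annealed dual-labelled DNA beacon duplex, ATP-started | times = 1 h at 25 °C | detection = Cy5 fluorescence, 0 and 60 min reads | read-out basis = percent inhibition from t60/t0 fluorescence ratio | control set = DMSO and thioflavine S | replication = one well per compound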
# NS3 hel confirm: confirmation of Hepatitis C virus NS3 helicase inhibitors; shares compounds with HCV NS3 hel inh; NS3 helicase DNA unwinding, Cy5 molecular beacon fluorescence; inhibition, % at 10.9 µM; 1,600 compounds, 31% hits; AID 1943;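 active = inhibition above the mean of all tested compounds plus 3 SD, cutoff set per campaign, cut at about 36% in these data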
# DNA FID counter-2: intercalator displacement, NS3 helicase counter-screen; shares compounds with HCV NS3 hel inh; DNA fluorescent intercalator displacement, fluorescence; inhibition, % at 7.9 µM; 1,600 compounds, 4% hits;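 also: higher means more displacement of ethidium bromide from the DNA hairpin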
# FID counter DR: displaces fluorescent intercalator from DNA, HCV helicase counter-screen; fluorescent intercalator displacement from DNA, fluorescence; IC50, µM; shares compounds with HCV NS3 hel inh; 120 tested, under 10 active; call rule not given here
# Hits are given with their value; 0 = inactive; ? = inconclusive; - = no result shown; [ ] = dose if it differs, or a comment. This is a sample that favours compounds with a hit; in the whole collection about 4.1% have one here. Rule as the data show it, unless noted: active = inhibition above about 37%; inactive = the rest.
SMILES,MEKK2wt PB1 HTS,T cruzi inh,DNA FID counter-1,MEKK3 PB1 HTS,MEKK2 mut-MEK5,HCV NS3 hel inh,NS3 hel confirm,DNA FID counter-2,others
O=C(Cn1cnc([N+](=O)[O-])n1)NCCO,0,0,0,0,0,0,-,-,
CC1(C)C(C=C(Cl)Cl)C1C(=O)Nc1ccc([N+](=O)[O-])cc1 (stereo not drawn),0,-,0,0,0,0,-,-,
Cc1cccc(C(=O)NCC(=O)OCC(=O)c2ccc(Cl)s2)c1,0,0,0,0,0,0,-,-,
Cc1ccc(-c2nc3c(c(=O)c4ccccc4n3C)c(=O)n2Cc2ccco2)cc1,0,0,0,0,0,38.1,0,0,
CCCCC(CCC(=O)O)(C(=O)OCC)c1csc(N)n1 (stereo not drawn),0,0,0,0,0,0,-,-,
O=c1[nH][nH]c2c(N=Cc3ccccc3O)ccc(F)c12,58[inhibitor],-,0,57[inhibitor],0,53,0,0,
O=C(NCCc1ccccc1)C1CCC(CNS(=O)(=O)c2cccs2)CC1 (stereo not drawn),0,0,0,0,0,0,-,-,
CC(CCc1ccco1)NC(=O)CCc1nnc2ccc(NCc3ccc(Cl)cc3)nn12 (stereo not drawn),0,0,0,0,0,0,-,-,
CC(CCc1ccco1)NC(=O)CCc1nnc2ccc(NCc3ccccc3Cl)nn12 (stereo not drawn),0,0,0,0,0,61.5,0,0,
Nc1c2c(nc3ccccc13)CCCC2,0,0,0,0,0,0,-,-,
COc1cc(/C=N/S(=O)(=O)CCc2ccccc2)ccc1O,0,0,0,0,0,0,-,-,
COc1ccc(Nc2nccc(-c3ccc(C#N)cc3)n2)cc1,0,0,0,0,0,37,0,0,
Cc1ccc(C(=O)O)cc1-c1ccc(/C=C2\SC(=O)N(CC(=O)Nc3ccccc3)C2=O)o1,0,0,0,0,0,38,78,0,FID counter DR=0
COc1ccc(S(=O)(=O)NCC2CCCN(C(=O)CCSC)C2)cc1 (stereo not drawn),0,0,0,0,0,0,-,-,
O=C(CCCOc1ccccc1)Nc1ccc(Cl)cn1,0,0,0,0,0,0,-,-,
COc1ccc(CCNC(=O)/C=C/c2ccco2)cc1,0,0,0,0,0,41.4,0,0,
Cc1ccc(-c2cc(C(=O)O)c3cc(Br)ccc3n2)s1,0,0,0,0,0,38,37,0,
Cc1cc(N2C(=O)C(=O)/C(=C(/O)c3ccc(F)cc3)C2c2ccc(Cl)cc2)no1 (stereo not drawn),0,0,0,0,0,43,68,0,
COc1ccc(CCNC(=O)CC(Cc2ccc(C)cc2)C(=O)O)cc1OC (stereo not drawn),0,0,0,0,0,0,-,-,
CCN(CC)c1ccc2nc3ccccc3[n+](CC)c2c1,0,0,0,0,0,57,99,51,
CCOCCCNc1c2c(nc3cc(-c4ccc(F)cc4)nn13)CCC2,0,0,0,0,0,0,-,-,
CCCCNC(=O)C1CCN(C(=O)C2CCN(S(=O)(=O)c3ccc(C)cc3)CC2)CC1,0,0,0,0,0,0,-,-,
COc1ccc(CCC(=O)N2CCN(c3ccccc3)CC2)cc1OC,0,0,0,0,0,0,-,-,
CCOc1ccc(N2C(=O)CC(Sc3nc(CC(C)C)ccc3C#N)C2=O)cc1 (stereo not drawn),0,0,0,0,0,39,65,0,
CC(C)CC(=O)Nc1ccc(C(=O)COC(=O)C2CCC2)cc1,0,0,0,0,0,0,-,-,
SMILES,MEKK2wt PB1 HTS,T cruzi inh,DNA FID counter-1,MEKK3 PB1 HTS,MEKK2 mut-MEK5,HCV NS3 hel inh,NS3 hel confirm,DNA FID counter-2,others
COc1cc(CNCCN2CCOCC2)ccc1OCc1c(Cl)cccc1Cl,0,0,0,0,0,0,-,-,
COC(=O)c1c(-c2ccco2)csc1NC(=O)C1CC=CCC1C(=O)O (stereo not drawn),0,0,0,0,0,36,0,0,
Cc1ccc(NC(=O)CSc2nc(O)cc(=O)n2-c2ccc(C)cc2)cc1,0,0,0,0,0,48,36,0,
O=C(c1ccc(Cl)cc1)C1CCCN(Cc2ccc(Oc3ncccn3)cc2)C1 (stereo not drawn),0,0,0,0,0,0,-,-,
O=C(c1ccccc1)N1CCN(c2ccc([N+](=O)[O-])cc2-n2cccc2)CC1,0,0,0,0,0,0,-,-,
CCC12CC3CC(C1)CC(C(=O)Nc1nn[nH]n1)(C3)C2,0,0,0,0,0,0,-,-,
O=C(c1ccc2nc(-c3ccco3)c(-c3ccco3)nc2c1)N1CCN(c2ncccn2)CC1,0,0,0,0,0,53,84,0,FID counter DR=0
O=C1/C(=C\c2ccc(O)c(O)c2)SC(=S)N1Cc1ccccc1,0,0,0,0,0,69,59,52,
CCCCn1c(N)c(N(CCC(C)C)C(=O)c2cc(-c3ccco3)nc3ccccc23)c(=O)[nH]c1=O,0,0,0,0,0,41,0,0,
COc1ccc2nc3ccccc3nc2c1N,0,0,0,0,0,50,0,0,
COc1ccc([N+](=O)[O-])cc1NC(=O)Cc1ccc(C)cc1,0,0,0,0,0,0,-,-,
O=C(Nc1ccc2c(c1)nc1n2CCN(C2CCCCC2)C1)c1ccco1,0,-,0,0,0,0,-,-,
CCOc1ccc(/C=N/NC(=O)CSc2n[nH]c(=O)[nH]c2=O)cc1OC,0,0,0,0,0,0,-,-,
CC1CN(CCOc2ccc([N+](=O)[O-])cc2)CC(C)O1 (stereo not drawn),0,0,0,0,0,0,-,-,
O=C(O)CCC(=O)N1N=C(c2ccc(Br)cc2)CC1c1cccc(Br)c1 (stereo not drawn),0,0,0,0,0,0,-,-,
CCOc1ccc(Nc2cc(C)nc3c(C)cccc23)cc1,0,0,0,0,0,0,-,-,
CCn1cc(CNC(=O)c2ccc(Cl)c([N+](=O)[O-])c2)c(C)n1,0,0,0,0,0,36,0,0,
CN(C(=O)CSc1nnc(N)s1)C1CCCCC1,0,0,0,0,0,36.6,0,0,
O=C(Cn1c(=O)n(Cc2ccco2)c(=O)c2c3c(sc21)CCCCC3)Nc1ccccc1,0,0,0,0,0,0,-,-,
COC(=O)Nc1ccc2c(c1)N(C(=O)CCN1CCOCC1)c1ccccc1S2,0,0,0,0,0,0,-,-,
